PAFAH1B3 FP inh: PAFAH1B3 (human) inhibition; AID 492972; 340,000 compounds, 0.28% hits; inhibition, % at 3.39 µM; Q15102; recombinant PAFAH1B3, FP-rhodamine probe, fluorescence polarization;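 active means inhibition above the screen-wide average of all tested compounds plus 3 SD, cut at about 25% in these data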;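 further: 0% = enzyme with DMSO only and 100% = wells lacking PAFAH1B3 protein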
Target sequence (Q15102 whole entry, looked up): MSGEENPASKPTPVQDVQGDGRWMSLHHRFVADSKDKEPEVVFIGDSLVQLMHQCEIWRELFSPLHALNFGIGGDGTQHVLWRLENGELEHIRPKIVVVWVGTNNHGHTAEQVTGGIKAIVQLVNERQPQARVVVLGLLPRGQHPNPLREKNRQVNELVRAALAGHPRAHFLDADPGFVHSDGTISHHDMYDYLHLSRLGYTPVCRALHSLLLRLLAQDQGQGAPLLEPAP
PAFAH2 FP inh: inhibitors of human PAFAH2. recombinant PAFAH2, FP-rhodamine activity probe, fluorescence polarization. inhibition, % at 3.39 µM. 340,000 compounds, 0.99% hits. AID 492956;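 active means inhibition above the mean over all tested compounds plus 3 SD, cut at about 30% in these data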;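 further: inhibitors block probe labeling of enzyme so polarization drops; 0% = enzyme with DMSO and 100% = wells lacking PAFAH2 protein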
ASAP1 GAP inh: ASAP1 ArfGAP inhibition; ASAP1-stimulated ARF1 GTP hydrolysis, GDP FP detection; inhibition, % at 16.5 µM; 360,000 compounds, 0.19% hits; in the data active means inhibition above about 25%;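 further: 0% = vehicle with enzyme and substrate and 100% = no enzyme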
Target sequence (Q9ULH1 325-724 limits assumed): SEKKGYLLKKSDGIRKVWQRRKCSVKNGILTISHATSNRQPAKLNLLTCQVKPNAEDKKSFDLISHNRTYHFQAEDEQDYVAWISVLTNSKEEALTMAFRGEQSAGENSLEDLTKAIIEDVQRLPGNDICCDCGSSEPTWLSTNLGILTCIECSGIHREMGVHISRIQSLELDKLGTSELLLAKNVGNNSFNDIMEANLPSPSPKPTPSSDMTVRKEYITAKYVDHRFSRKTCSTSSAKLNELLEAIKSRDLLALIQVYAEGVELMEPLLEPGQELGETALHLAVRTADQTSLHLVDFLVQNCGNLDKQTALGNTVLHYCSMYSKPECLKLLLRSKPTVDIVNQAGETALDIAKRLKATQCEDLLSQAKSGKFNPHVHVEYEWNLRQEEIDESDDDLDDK
PAFAH1B2 FP inh: blocks human PAF acetylhydrolase 1b catalytic subunit 2 | P68402 | recombinant PAFAH1B2, FP-rhodamine activity probe, fluorescence polarization | inhibition, % at 3.39 µM | 340,000 compounds, 1.2% hits | AID 492953;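 active means inhibition above the mean of all tested compounds plus 3 SD, cut at about 24% in these data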;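 further: 0% = enzyme with DMSO and 100% = wells lacking PAFAH1B2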
pPAFAH FP inh: pPAFAH (human) enzyme inhibition. recombinant pPAFAH, FP-rhodamine probe fluorescence polarization. inhibition, % at 3.39 µM. 330,000 compounds, 1.5% hits;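 active means inhibition above the mean inhibition across the screen plus 3 SD, cut at about 25% in these data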;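 further: inhibitors block binding of the rhodamine activity-based probe so polarization drops; 0% = enzyme with DMSO and 100% = wells lacking pPAFAH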
ARFGAP1 inh: inhibitors of rat ARFGAP1. 360,000 compounds, 0.26% hits. Arfgap1-stimulated ARF1 GTP hydrolysis, GDP FP detection. inhibition, % at 16.5 µM;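 active means inhibition above a per-plate limit, mean inhibition of low control wells plus 3 SD, cut at about 25% in these data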;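 further: 0% = DMSO wells with enzyme and 100% = wells lacking Arfgap1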
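Repeats: one replicate per compound; assay system: rat Arfgap1 catalytic domain, aa 1-136; times: enzyme reaction 120 min at 25 °C after 20 min preincubation; detection: FP of antibody-bound GDP Alexa 633 tracer, ex 620/em 688 nm; benchmarks: high control wells lacking Arfgap1, low control full reaction with DMSO; reagent: human ARF1(Δ1-17)-GTP substrate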
* = called active by the depositor; nt = not tested or not shown. Only some compounds are listed: those with a hit (about 2.7% of all), similar ones and a draw of the others.

SMILES	PAFAH1B3 FP inh	PAFAH2 FP inh	ASAP1 GAP inh	PAFAH1B2 FP inh	pPAFAH FP inh	ARFGAP1 inh
Cc1ccc2nc(NC(=O)c3ccc(OCC4CCCO4)cc3)sc2c1 (stereo not given)	0.8	-8.3	-4.5	-4.8	26.7*	-2.5
CCc1cc(=O)oc2c3c(cc(OCC(=O)NCCCC(=O)O)c12)OC(C)(C)CC3	12.1	38.9*	0.9	1.8	31.7*	3.0
O=C(Cc1ccc(NC(=O)C2CCCN(C(=O)c3ccccc3)C2)cc1)Nc1cccc(C(=O)N2CCCC2)c1 (stereo not given)	nt	nt	13.5	nt	nt	1.6
O=S(=O)(NCc1ccccc1)NCc1ccccc1	6.0	7.9	-4.1	1.3	4.8	-10.0
COc1ccc(CNC(=O)COc2ccc(S(=O)(=O)N3CCOCC3)cc2)cc1	2.4	1.9	-0.8	2.5	7.3	9.3
O=C(COC(=O)c1cccc([N+](=O)[O-])c1)NCc1cccs1	0.7	4.7	-5.0	3.0	10.2	-6.2
O=C(O)CCN1C(=O)C2C3CC(C2C1=O)C1C(c2ccccc2)c2sc(=O)n(-c4ccccc4)c2SC31 (stereo not given)	3.5	2.3	3.7	10.5	3.7	-0.5
COc1ccc(OCC(=O)NNC(=O)C(=O)N2CCCC2)cc1	5.6	-5.9	-1.1	4.3	3.4	-13.4
CC(/C=C1\SC(=S)N(CCCC(=O)Nc2ccc(C(=O)O)c(O)c2)C1=O)=C\c1ccccc1	nt	nt	nt	nt	30.8*	nt
CCCCN1C(=O)C(=O)NC[C@@H]1Cc1ccc(O)cc1	nt	nt	2.1	nt	nt	6.1
Cc1ccc(/C=C2\Oc3c(ccc(O)c3CN3CCN(C)CC3)C2=O)cc1	5.4	26.4	6.8	1.0	6.4	10.9
CCC1COC(c2cccn2Cc2ccc(Cl)cc2)=N1 (stereo not given)	0.8	4.2	0.0	1.5	28.4*	-19.0
COc1ccc(CCCC(=O)Nc2ccccc2F)cc1	11.4	0.8	2.6	2.8	5.8	1.8
O=S(=O)(NCc1ccccc1)NCc1ccc(Cl)cc1Cl	4.0	8.7	-6.9	28.4*	1.9	6.2
CCOC(=O)c1c2c(n(Cc3ccccc3)c1C)C(=O)C(=O)c1ccccc1-2	78.6*	51.9*	18.4	30.4*	nt	4.5
COc1cc(NC(=O)c2c(OC)cccc2OC)ccc1NC(=O)c1cc2ccccc2o1	0.5	7.5	10.7	-3.8	10.4	12.2
Cc1ccc(NS(=O)(=O)c2cccc(C(=O)NC3CCN(Cc4ccccc4)CC3)c2)cc1	-2.2	2.0	14.1	1.8	nt	-4.1
O=c1[nH]c2ccc(S(=O)(=O)Nc3ccc(Cl)cc3)cc2o1	9.4	6.1	11.1	54.3*	nt	15.7
CC1Sc2ccc(C(=O)OCc3ccccc3Cl)cc2NC1=O (stereo not given)	3.8	9.6	1.4	3.1	29.3*	5.3
Cc1cc(NS(=O)(=O)c2ccc(NC(=S)NC(=O)c3ccc(F)cc3)cc2)no1	6.8	-1.0	3.9	4.3	4.1	-6.3
O=[N+]([O-])c1cccc(-c2ccc(C(=S)N3CCOCC3)o2)c1	7.4	9.6	3.5	1.0	3.9	0.3
CCN(CC)S(=O)(=O)c1ccc(O)c(NC(=O)COc2ccc(S(=O)(=O)N3CCOCC3)cc2)c1	11.8	12.6	-5.9	0.6	nt	4.8
C=CCOc1ccc(/C=C/C(=O)OCC(=O)NCCc2ccccc2)cc1	-1.8	28.1	23.7	-2.3	6.5	14.5
O=C(N/C=C/c1ccco1)Nc1cccc(Cl)c1	nt	nt	-5.6	nt	27.2*	12.6
CC1Cc2ccccc2N1S(=O)(=O)c1cccc(C(=O)OCC(=O)NC2CCS(=O)(=O)C2)c1 (stereo not given)	-3.7	17.1	0.6	26.5*	10.9	-4.3
SMILES	PAFAH1B3 FP inh	PAFAH2 FP inh	ASAP1 GAP inh	PAFAH1B2 FP inh	pPAFAH FP inh	ARFGAP1 inh
CC(C)c1ccc(NC2CCCN(C(=O)c3n[nH]c4c3CCC4)C2)cc1 (stereo not given)	1.7	3.3	8.6	26.9*	3.1	-8.0
Cc1cc(=O)oc2c3c(cc(OCC(=O)N[C@@H](C)C(=O)O)c12)OC(C)(C)CC3	4.8	5.9	4.2	-4.3	nt	10.2
CCOC(=O)c1oc2ccccc2c1CSc1nnnn1-c1ccccc1	15.2	1.8	0.5	6.6	26.1*	3.4
CC(C#N)Sc1ccc(S(=O)(=O)N2CCCC2)cn1 (stereo not given)	0.0	1.1	-5.9	0.9	-2.7	-17.4
CCN(CC(=O)Nc1ccc(OC)cc1)C(=O)c1ccc2[nH]c3c(c2c1)CC(C)CC3 (stereo not given)	3.3	3.9	6.8	27.2*	4.5	-21.0
Cc1ccccc1C(=O)N1CCN(c2ccccn2)CC1	5.2	6.4	-10.0	-2.3	0.8	4.9
Cc1cccc2c(N=Nc3ccc(S(=O)(=O)Nc4ccc(Cl)cc4)cc3[N+](=O)[O-])c(O)[nH]c12	3.1	-20.5	12.4	-5.6	33.0*	2.0
CSC(=Nc1ccccc1)C(C#N)c1nc2ccccc2[nH]1 (stereo not given)	10.2	3.1	21.5	-0.6	31.2*	5.6
O=c1[nH][nH]c(C(F)(F)F)c1C=Nc1ccccc1	6.9	2.2	0.1	7.4	0.6	2.1
O=C1Cc2ccccc2C(=O)N1OCc1ccc(Cl)cc1	7.7	7.5	-7.9	25.3*	4.7	2.6
Cc1ccc(C(=O)OCC(=O)Nc2sc3c(c2C#N)CCCC3)cc1NC(=O)c1ccco1	-24.9	13.2	4.2	-3.0	21.0	-4.7
COc1ccc(NC(=S)N(CCCN2CCOCC2)C(C)c2cc3cccc(OC)c3o2)cc1 (stereo not given)	7.2	5.7	-11.9	-1.4	27.8*	12.2
O=C(COC(=O)/C=C/c1ccc([N+](=O)[O-])cc1)NCc1ccco1	8.8	12.6	5.7	2.3	6.0	9.6
CCN(C(=O)CSc1cc(-c2ccccc2)c2ccc(OC)cc2n1)C1CCS(=O)(=O)C1 (stereo not given)	9.6	-4.0	2.4	3.2	26.2*	9.2
COc1ccccc1C(=O)OCC(=O)Nc1cccc(S(=O)(=O)N2CCCC2)c1	4.0	27.2	0.1	2.5	nt	0.6
O=C(COC(=O)c1ccc2ccccc2n1)Nc1ncc(C(F)(F)F)cc1Cl	2.0	8.9	4.5	-1.9	26.3*	-2.3
COCc1[nH]nc2c1C(c1ccccc1)NC2=O (stereo not given)	nt	nt	5.3	nt	nt	-2.1
Cc1ccc(NS(=O)(=O)c2ccc(OCC(=O)NCc3cccnc3)cc2)cc1	4.8	-4.4	-8.8	1.8	25.8*	-2.6
O=c1oc2ccccc2nc1/C=C(O)/C=C\c1ccccc1	-1.9	2.4	5.5	6.2	32.8*	7.6
CCOC(=O)c1oc2ccccc2c1CN1CCCCC1	3.4	2.8	-7.1	7.4	4.0	-4.3

High-throughput results from PubChem.
